Source: PubChem (several laboratories)
GC-A act: GC-A stimulated cGMP production enhancers – HEK293 GC-A cells, cGMP TR-FRET, EC30 ANP, primary screen; 0% at EC30 ANP, 100% saturating ANP; AID 1671463, 2021; Atrial natriuretic peptide receptor 1 (Homo sapiens), P16066; actives 0.14% (n = 370,000); activation, % at 10 µM; in the data active = activation above about 40%
Target sequence (P16066 whole entry, looked up): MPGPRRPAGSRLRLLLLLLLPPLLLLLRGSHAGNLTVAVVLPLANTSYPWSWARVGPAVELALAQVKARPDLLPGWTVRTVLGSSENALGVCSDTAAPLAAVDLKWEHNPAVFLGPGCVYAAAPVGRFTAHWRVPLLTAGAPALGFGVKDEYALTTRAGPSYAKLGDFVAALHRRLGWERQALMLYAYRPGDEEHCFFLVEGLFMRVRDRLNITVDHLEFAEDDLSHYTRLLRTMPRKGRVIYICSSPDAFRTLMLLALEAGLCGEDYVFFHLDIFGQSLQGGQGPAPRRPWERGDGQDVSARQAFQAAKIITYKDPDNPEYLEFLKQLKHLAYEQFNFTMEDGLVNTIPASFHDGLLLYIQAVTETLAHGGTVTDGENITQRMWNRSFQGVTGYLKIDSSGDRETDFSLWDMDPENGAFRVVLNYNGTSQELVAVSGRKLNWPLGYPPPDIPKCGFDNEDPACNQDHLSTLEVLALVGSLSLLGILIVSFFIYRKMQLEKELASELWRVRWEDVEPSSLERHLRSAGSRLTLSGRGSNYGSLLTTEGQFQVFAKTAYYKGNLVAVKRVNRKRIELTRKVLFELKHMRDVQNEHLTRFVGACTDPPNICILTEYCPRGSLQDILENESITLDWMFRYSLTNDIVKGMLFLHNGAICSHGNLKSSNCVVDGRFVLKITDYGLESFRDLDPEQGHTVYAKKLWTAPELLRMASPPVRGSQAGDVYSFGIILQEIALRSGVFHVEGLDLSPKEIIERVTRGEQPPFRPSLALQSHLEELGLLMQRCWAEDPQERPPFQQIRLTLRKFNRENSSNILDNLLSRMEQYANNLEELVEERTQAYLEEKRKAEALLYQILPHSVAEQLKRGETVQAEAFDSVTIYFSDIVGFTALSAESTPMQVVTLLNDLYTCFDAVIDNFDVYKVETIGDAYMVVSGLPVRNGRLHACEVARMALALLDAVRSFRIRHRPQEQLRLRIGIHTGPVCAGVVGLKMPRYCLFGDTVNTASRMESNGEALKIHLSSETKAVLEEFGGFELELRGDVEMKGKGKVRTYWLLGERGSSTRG
GalR3 antagonist: GalR3 antagonists in HEK293 cells, primary screen, cell-based, fluorescence readout. HEK293 GalR3-CNG cAMP membrane potential fluorescence; galR3 body fused to GalR1 C-terminus. inhibition, % at 3 µM. actives 0.44% (n = 360,000). Galanin receptor type 3 (Homo sapiens), O60755;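 active = inhibition above the screen-wide average plus 3 SD, cut at about 13% in these data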;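 also: forskolin and galanin both at EC90 stimulate the cells; cAMP rise reported by CNG channel membrane potential dye signal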
GC-B act: human GC-B receptor activators, primary screen, HEK293 GC-B cells, cGMP TR-FRET, EC30 CNP. activation, % at 10 µM. Atrial natriuretic peptide receptor 2 (Homo sapiens), P20594. actives 0.11% (n = 370,000). 0% at EC30 CNP, 100% saturating CNP. AID 1920062, 2024;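 active = activation at 10 µM reaching about 35% in either raw or pattern-adjusted values, limit read from the data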
Arrestin-AP2 inh: inhibitors of beta-arrestin/AP2 binding, primary screen, biochemical, GPCR trafficking, flow cytometry. beta-arrestin 1 C-terminal peptide binding to AP2 beta2-adaptin appendage (human). FITC-arrestin peptide / GST-AP2 beads; AP2 beta2 appendage carries R879A mutation. inhibition, % at 10 µM. actives 0.31% (n = 340,000). AID 504490, 2011;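 active = inhibition above a set limit, near 3 SD of compounds lacking own fluorescence, cut at about 54% in these data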
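System: GST-AP2 R879A glutathione beads. Medium: PBS with 0.05% Tween 20 and 0.1% BSA. Also added: FITC-arrestin peptide, 50 nM. Incubation: 12 min plus 1 h, RT. Measured by: high-throughput flow cytometry of beads, ex 488, em 535 nm. Evaluation: percent drop in bead-associated FITC signal.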
GalR3 conf: GalR3 antagonist hit confirmation, cell-based, fluorescence, triplicate | shares compounds with GalR3 antagonist | HEK293 GalR3 CNG cAMP biosensor, membrane potential fluorescence; galR3 fused to GalR1 carboxy tail; challenged with forskolin and galanin at EC90 | inhibition, % at 3 µM | actives 59% (n = 1,600);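 active = inhibition above the primary screen's cutoff, the mean inhibition of all screened compounds plus 3 SD, cut at about 13% in these data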
HEK-CNG parental: nonspecific cAMP agonists in parental HEK-CNG cells, counter-screen for GalR3 antagonist project, cell-based, fluorescence, high throughput | actives 10% (n = 1,600) | AID 652268, 2013 | shares compounds with GalR3 antagonist | HEK293-CNG parental cells, cAMP membrane potential fluorescence; normalised: DMSO wells 0%, forskolin wells 100% | activation, % at 3 µM; in the data active = activation above about 1.3%
A number is an active result; 0 = inactive; - = no result shown. Sampled rows, rich in hits. Any-hit rate of the full collection: about 0.94%.

SMILES	GC-A act	GalR3 antagonist	GC-B act	Arrestin-AP2 inh	GalR3 conf	HEK-CNG parental
C=CCN1C(=O)[C@@H](CC(=O)NCc2cccc(C(F)(F)F)c2)[C@]2(C(=O)OCC)CCCCC/C=C/12	0	-	0	-	-	-
COc1ccccc1CNC(=O)C1CC(c2ccccc2[N+](=O)[O-])=NO1 (centres undefined)	0	-	0	0	0	0
Cn1nc(C(C)(C)C)cc1C(=O)NCc1cc(F)cc2c1OCOC2	0	95.4	0	0	111.1	0
Cc1cc(Br)c(S(=O)(=O)NCc2ccncc2)cc1C	0	101	0	0	105	0
CCCCNC(=O)C[C@H]1C[C@@]2(C(=O)OC)C(=C[C@H](C(C)(C)C)O[C@@H]2C)N(CCC2=CCCCC2)C1=O	0	0	0	-	-	-
CC(=O)N1N=C(c2cccc(NS(C)(=O)=O)c2)CC1c1cccs1 (centres undefined)	0	0	0	0	-	-
COc1cc(NC(=O)COc2ccc(C)c(C)c2)ccc1NC(=O)c1ccco1	0	0	0	0	-	-
CCOC(=O)C1=C(COC(=O)c2ccc(OC(C)C)cc2)NC(=O)NC1C (centres undefined)	0	0	0	0	-	-
Cc1cc(NC(=O)c2cc(-c3ccccc3C)nc3ccccc23)no1	0	0	0	0	-	-
COc1ccc(-c2csc(NC(=O)c3ccccc3NS(=O)(=O)c3ccc(F)c(F)c3)n2)cc1	0	91.5	0	0	106.1	0
CCc1nc2ccc(C(=O)Nc3ccc(OC)c(OC)c3)cn2c1N(CC)Cc1cccc(Br)c1	0	0	0	-	-	-
COc1ccc(CNC(=O)C2CC(c3ccccc3[N+](=O)[O-])=NO2)cc1 (centres undefined)	0	0	0	0	-	-
COc1ccc(/C=C2\Sc3ccc(C(=O)N4CCN(Cc5ccccc5)CC4)cc3N(C)C2=O)cc1OC	0	60	0	0	106	0
c1ccc(-n2cnnc2SCc2cn3ccccc3n2)cc1	0	54	0	0	0	0
COc1ccc(-c2cnc3c(NC(C)=O)cc(-c4ccccc4OC)cn23)cc1OC	0	13	0	-	18	0
COc1ccccc1NC(=O)CCCc1nc(-c2ccc(OC)c(OC)c2)no1	0	23	0	0	16	0
COC(=O)[C@@]12CCCCC=C1N(CCc1ccc(Cl)cc1)C(=O)[C@H]2CC(=O)NCc1ccc(C)o1	0	-	0	-	-	-
CCn1c2ccccc2c2cc(C3C(C#N)=C(N)Oc4n[nH]c(COC)c43)ccc21 (centres undefined)	0	41	0	0	26	0
COc1ccc(C(=O)Nc2ccccc2C(=O)NC(Cc2ccc(O)cc2)C(=O)NNC(=O)c2ccccc2)cc1 (centres undefined)	0	13	0	0	0	0
O=C(CSc1nc2ccccc2[nH]1)Nc1c(F)c(F)c(F)c(F)c1F	0	16	0	0	0	0
CC(=O)Nc1ccc(NC(=O)CCCSc2nc3ccccc3[nH]2)cc1	0	0	0	0	-	-
COc1ccc(C(=O)Nc2ccccc2C(=O)NC(Cc2ccc(O)cc2)C(=O)NNC(=O)c2ccc(C)cc2)cc1 (centres undefined)	0	0	0	0	-	-
O=C(NC1CCCCC1)OC[C@@H]1CSCCS(=O)(=O)N1	0	0	0	-	-	-
CC(=O)Nc1ccc(NC(=O)c2ccc(-c3c(C)noc3C)c3ccoc23)cc1	0	0	0	-	-	-
Cc1ccnc(SCC(=O)Nc2sc3c(c2C#N)CCCC3)n1	0	43	0	0	95	0
COc1ccccc1NS(=O)(=O)c1cc(C(=O)NC2CCN(Cc3ccccc3)CC2)ccc1C	0	90	0	-	103	0
